Values after ≈ are worked out from the molar mass of the structure shown. Active and inactive are the calls of the source. The rule behind the calls is not given here.
Experiments:
[1] = test system: Vero; test: Cytotoxicity against Chlorocebus aethiops (African green monkey) Vero cells after 48 hr by neutral red assay; assay type: cell-based, Chlorocebus sabaeus
[2] = test system: Plasmodium falciparum; test: Antimalarial activity against chloroquine-resistant Plasmodium falciparum W2 after 72 hr by plasmodial LDH assay; assay type: functional, organism-based
In short: (§1)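 Compounds dissolved in DMSO (2 mg/ml stock), serially diluted. Culture at 2% parasitemia and 2% hematocrit in RPMI 1640 with 10% human serum and 60 μg/ml amikacin, under 90% N2/5% O2/5% CO2, 37°C for 72 h. LDH read-out: Malstat reagent 30 min, then NBT/PES 1 h in dark, acetic acid stop, absorbance 650 nm. IC50 from dose–response curves. Chloroquine positive control; 0.25% DMSO vehicle.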

[3] = test system: Plasmodium falciparum; test: Antimalarial activity against chloroquine-sensitive Plasmodium falciparum D6 after 72 hr by plasmodial LDH assay; assay type: functional, organism-based; in short: as §1
[4] = test system: Leishmania donovani; test: Antileishmanial activity against promastigote form of Leishmania donovani after 48 hr by alamar blue assay; assay type: functional, organism-based
In short: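 A 3-day-old promastigote culture grown in RPMI 1640 with 10% FCS at 26°C was diluted to 5 × 10^5/ml. Drug dilutions were made directly in the cell suspension, then incubated 48 h at 26°C. Growth was read by Alamar blue fluorescence (ex 544/em 590 nm). IC50 came from dose–response curves, with pentamidine and amphotericin B as standards.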

[5] = test system: Staphylococcus aureus; test: Antibacterial activity against Staphylococcus aureus ATCC 29213 at 20 ug/ml; assay type: functional, organism-based
[6] = test system: Pichia kudriavzevii; test: Antifungal activity against Pichia kudriavzevii ATCC 6258 at 20 ug/ml; assay type: functional, organism-based
[7] = test system: Cryptococcus neoformans; test: Antifungal activity against Cryptococcus neoformans ATCC 90113 at 20 ug/ml; assay type: functional, organism-based
[8] = test system: Aspergillus fumigatus; test: Antifungal activity against Aspergillus fumigatus ATCC 204305; assay type: functional, organism-based
[9] = test system: Candida albicans; test: Antifungal activity against Candida albicans ATCC 90028; assay type: functional, organism-based
[10] = test system: Mycobacterium intracellulare; test: Antibacterial activity against Mycobacterium intracellulare ATCC 23068; assay type: functional, organism-based
[11] = test system: Pseudomonas aeruginosa; test: Antibacterial activity against Pseudomonas aeruginosa ATCC 27853; assay type: functional, organism-based
[12] = test system: Escherichia coli; test: Antibacterial activity against Escherichia coli ATCC 35218; assay type: functional, organism-based
[13] = test system: Staphylococcus aureus; test: Antibacterial activity against methicillin-resistant Staphylococcus aureus ATCC 33591; assay type: functional, organism-based
[14] = test system: Nakaseomyces glabratus; test: Antifungal activity against Candida glabrata ATCC 90030; assay type: functional, organism-based
[15] = test system: Staphylococcus aureus; test: Antibacterial activity against Staphylococcus aureus ATCC 29213; assay type: functional, organism-based
[16] = test system: Cryptococcus neoformans; test: Antifungal activity against Cryptococcus neoformans ATCC 90113; assay type: functional, organism-based
[17] = test system: Staphylococcus aureus; test: Antibacterial activity against methicillin-resistant Staphylococcus aureus ATCC 33591 at 20 ug/ml; assay type: functional, organism-based
[18] = test system: Nakaseomyces glabratus; test: Antifungal activity against Candida glabrata ATCC 90030 at 20 ug/ml; assay type: functional, organism-based
[19] = test system: Pichia kudriavzevii; test: Antifungal activity against Pichia kudriavzevii ATCC 6258; assay type: functional, organism-based
[20] = Plasmodium falciparum, W2, 72 h, read-out: IC50
[21] = Plasmodium falciparum, D6, 72 h, read-out: IC50
[22] = Leishmania donovani, 48 h, read-out: IC50

SMILES | IC50 [1] | IC50 [2, 20] | IC50 [3, 21] | IC50 [4, 22] | Activity [5] | Activity [6] | Activity [7] | Activity [8] | Activity [9] | Activity [10] | Activity [11] | Activity [12] | IC50 [13] | IC50 [14] | IC50 [15] | IC50 [16] | IC50 [2] | IC50 [3] | Activity [17] | Activity [18] | further results
CCCCC/C=C/c1c(O)cc(CC=C(C)C)c(O)c1CO | Non-toxic | 2.8 µg/mL (≈ 9.2 µM) | 3 µg/mL (≈ 9.85 µM) | 19 µg/mL (≈ 62.4 µM) | inactive | inactive | inactive | inactive | inactive | inactive | inactive | inactive | 12 µg/mL (≈ 39.3 µM) | 7.17 µg/mL (≈ 23.6 µM) | – | – | – | – | – | – | –
CCC/C=C/c1cc2c(C=O)c(O)c(CC=C(C)C)cc2o1 | Non-toxic | 2.8 µg/mL (≈ 9.38 µM) | 3 µg/mL (≈ 10.1 µM) | – | – | inactive | – | inactive | inactive | inactive | inactive | inactive | 5.4 µg/mL (≈ 18.1 µM) | 1.13 µg/mL (≈ 3.79 µM) | 7.75 µg/mL (≈ 26 µM) | 5.31 µg/mL (≈ 17.8 µM) | – | – | – | – | –
Cc1c(O)cc(O)c2c1COC2=O [5,7-DIHYDROXY-4-METHYLPHTHALIDE] | Non-toxic | – | – | – | inactive | inactive | – | inactive | inactive | inactive | inactive | inactive | – | – | – | 18.1 µg/mL (≈ 100 µM) | Not Active | Not Active | inactive | inactive | IC50 [4]: Not Active
C[C@@H]1[C@H](O)[C@@H](C)/C=C/C=C/C=C/C=C/C=C/C=C/C=C/[C@H](O[C@@H]2O[C@H](C)[C@@H](O)[C@H](N)[C@@H]2O)C[C@@H]2O[C@](O)(C[C@@H](O)C[C@@H](O)[C@H](O)CC[C@@H](O)C[C@@H](O)CC(=O)O[C@H]1C)C[C@H](O)[C@H]2C(=O)O [AMPHOTERICIN B] | – | – | – | – | – | – | – | – | – | – | – | – | – | 0.32 µg/mL (≈ 0.346 µM) | – | 1.23 µg/mL (≈ 1.33 µM) | – | – | – | – | IC50 [19]: 0.36 µg/mL (≈ 0.39 µM)
C/C=C/C=C/C=C/c1c(O)cc(CC=C(C)C)c(O)c1C=O [AUROGLAUCIN] | Non-toxic | – | – | 7.5 µg/mL (≈ 25.1 µM) | inactive | – | inactive | inactive | inactive | inactive | inactive | inactive | – | 7.33 µg/mL (≈ 24.6 µM) | – | – | – | – | inactive | – | IC50 [19]: 10.9 µg/mL (≈ 36.6 µM)
CCC/C=C/C=C/c1c(O)cc(CC=C(C)C)c(O)c1C=O [DIHYDROAUROGLAUCIN] | Non-toxic | – | – | 20 µg/mL (≈ 66.6 µM) | inactive | inactive | inactive | inactive | inactive | inactive | inactive | inactive | – | 2.39 µg/mL (≈ 7.96 µM) | – | – | Not Active | Not Active | inactive | – | –
C=CC(C)(C)c1[nH]c2c(CC=C(C)C)cc(CC=C(C)C)cc2c1C[C@@H]1NC(=O)[C@H](C)NC1=O [ECHINULIN] | Non-toxic | – | – | – | inactive | inactive | inactive | inactive | inactive | inactive | inactive | inactive | – | – | – | – | Not Active | Not Active | inactive | inactive | IC50 [4]: Not Active
CCCCCCCc1c(O)cc(CC=C(C)C)c(O)c1C=O [FLAVOGLAUCIN] | Non-toxic | – | 3 µg/mL (≈ 9.85 µM) | 23 µg/mL (≈ 75.6 µM) | – | inactive | inactive | inactive | inactive | inactive | inactive | inactive | 10.4 µg/mL (≈ 34.2 µM) | – | 14.3 µg/mL (≈ 47 µM) | – | – | – | – | inactive | –
CCCCC/C=C/c1c(O)cc(CC=C(C)C)c(O)c1C=O [TETRAHYDROAUROGLAUCIN] | Non-toxic | 2.3 µg/mL (≈ 7.61 µM) | 2.8 µg/mL (≈ 9.26 µM) | 22 µg/mL (≈ 72.7 µM) | – | inactive | inactive | inactive | inactive | inactive | inactive | inactive | – | 6.15 µg/mL (≈ 20.3 µM) | 13.5 µg/mL (≈ 44.7 µM) | – | – | – | inactive | – | –

From ChEMBL document CHEMBL3046871, “Antimicrobial and antiprotozoal activities of secondary metabolites from the fungus Eurotium repens” (Med Chem Res, 2012)
